According to ChEMBL document CHEMBL5303300, “EUbOPEN Chemogenomics Library - Multiplex” (2023):
Values joined by “and” are separate entries in the source; they are usually repeats but may differ in a detail not shown here. Equal values may be shown once.

How the values were obtained:
Type in all cases: toxicity, cell-based
HEK-293T = experiment: Multiplex assay against HEK293T; conditions: human, number of replicates 2
Method in brief: (§1)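 Hoechst33342, BioTracker Green Microtubule Cytoskeleton Dye, MitoTracker Red and Annexin V Alexa Fluor 680 were added to live cells at seeding, and imaging on a CQ1 microscope at 37°C and 5% CO2 followed compound addition. Gating by CellPathfinder machine learning separated cells into Hoechst high-intensity objects or normal cells, then normal cells into healthy, pyknosed or fragmented nuclei, then pyknosed cells into mitotic or apoptotic. Per cents of healthy-nucleus cells are reported for the tubulin, mitochondrial-mass and membrane-permeability phenotypes.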

U2OS = experiment: Multiplex assay against U2OS; conditions: human, number of replicates 2; method in brief: as §1
Fibroblast = experiment: Multiplex assay against human fibroblast; conditions: number of replicates 2; method in brief: as §1
[1] = 12 h, 1 µM, compound concentration 1 uM
[2] = 12 h, 10 µM, compound concentration 10 uM
[3] = 24 h, 1 µM, compound concentration 1 uM
[4] = 24 h, 10 µM, compound concentration 10 uM
[5] = 48 h, 1 µM, compound concentration 1 uM
[6] = 48 h, 10 µM, compound concentration 10 uM

## COc1cc2nc(-c3cc(F)ccc3O)nc(N[C@@H]3CNC[C@H]3C(C)(C)O)c2cc1OC.Cl.Cl
HEK-293T; [1]
  Population Apoptotic (%): 40% and 65%
  Population Fragmented Nuclei (%): 4% and 3%
  Population Healthy Nuclei (%): 86% and 83%
  Population Hoechst High Intensity Objects (%): 6% and 5%
  Population Membrane Permeable-Phenotype (%): 4% and 3%
  Population Mitochondria Different-Phenotype (%): 24% and 25%
  Population Mitotic Cells (%): 59% and 34%
  Population Normal (%): 93% and 94%
  Population Pyknosed Nuclei (%): 9% and 13%
  Population Tubulin-Different-Phenotype (%): 78%
  Total Cell Count: 681 and 543
HEK-293T; [2]
  Population Apoptotic (%): 78% and 80%
  Population Fragmented Nuclei (%): 2%
  Population Healthy Nuclei (%): 62% and 61%
  Population Hoechst High Intensity Objects (%): 7% and 8%
  Population Membrane Permeable-Phenotype (%): 4% and 2%
  Population Mitochondria Different-Phenotype (%): 82% and 75%
  Population Mitotic Cells (%): 21% and 19%
  Population Normal (%): 92% and 91%
  Population Pyknosed Nuclei (%): 35%
  Population Tubulin-Different-Phenotype (%): 97%
  Total Cell Count: 476 and 483
HEK-293T; [3]
  Population Apoptotic (%): 47% and 69%
  Population Fragmented Nuclei (%): 6%
  Population Healthy Nuclei (%): 85% and 84%
  Population Hoechst High Intensity Objects (%): 8% and 9%
  Population Membrane Permeable-Phenotype (%): 3%
  Population Mitochondria Different-Phenotype (%): 12% and 17%
  Population Mitotic Cells (%): 52% and 30%
  Population Normal (%): 91% and 90%
  Population Pyknosed Nuclei (%): 7% and 8%
  Population Tubulin-Different-Phenotype (%): 63% and 68%
  Total Cell Count: 1032 and 692
HEK-293T; [4]
  Population Apoptotic (%): 87% and 80%
  Population Fragmented Nuclei (%): 4% and 2%
  Population Healthy Nuclei (%): 50% and 51%
  Population Hoechst High Intensity Objects (%): 20% and 25%
  Population Membrane Permeable-Phenotype (%): 6% and 4%
  Population Mitochondria Different-Phenotype (%): 65% and 68%
  Population Mitotic Cells (%): 12% and 20%
  Population Normal (%): 79% and 74%
  Population Pyknosed Nuclei (%): 45%
  Population Tubulin-Different-Phenotype (%): 84% and 89%
  Total Cell Count: 441 and 428
HEK-293T; [5]
  Population Apoptotic (%): 22% and 35%
  Population Fragmented Nuclei (%): 14% and 7%
  Population Healthy Nuclei (%): 82% and 88%
  Population Hoechst High Intensity Objects (%): 9% and 11%
  Population Membrane Permeable-Phenotype (%): 3% and 1%
  Population Mitochondria Different-Phenotype (%): 1% and 3%
  Population Mitotic Cells (%): 77% and 64%
  Population Normal (%): 90% and 88%
  Population Pyknosed Nuclei (%): 3% and 4%
  Population Tubulin-Different-Phenotype (%): 26% and 35%
  Total Cell Count: 2589 and 1346
HEK-293T; [6]
  Population Apoptotic (%): 85% and 77%
  Population Fragmented Nuclei (%): 4% and 3%
  Population Healthy Nuclei (%): 32% and 30%
  Population Hoechst High Intensity Objects (%): 21% and 24%
  Population Membrane Permeable-Phenotype (%): 6% and 5%
  Population Mitochondria Different-Phenotype (%): 58%
  Population Mitotic Cells (%): 14% and 22%
  Population Normal (%): 78% and 75%
  Population Pyknosed Nuclei (%): 62% and 66%
  Population Tubulin-Different-Phenotype (%): 82% and 81%
  Total Cell Count: 411 and 392
U2OS; [1]
  Population Apoptotic (%): 100% and 76%
  Population Healthy Nuclei (%): 57% and 82%
  Population Hoechst High Intensity Objects (%): 0%
  Population Membrane Permeable-Phenotype (%): 21% and 13%
  Population Mitochondria Different-Phenotype (%): 18% and 27%
  Population Mitotic Cells (%): 0% and 23%
  Population Normal (%): 100% and 99%
  Population Pyknosed Nuclei (%): 17% and 10%
  Population Tubulin-Different-Phenotype (%): 46% and 30%
U2OS; [2]
  Population Apoptotic (%): 96% and 91%
  Population Fragmented Nuclei (%): 14% and 11%
  Population Healthy Nuclei (%): 5% and 3%
  Population Hoechst High Intensity Objects (%): 0%
  Population Membrane Permeable-Phenotype (%): 100%
  Population Mitochondria Different-Phenotype (%): 50% and 66%
  Population Mitotic Cells (%): 3% and 8%
  Population Normal (%): 100%
  Population Pyknosed Nuclei (%): 79% and 85%
  Population Tubulin-Different-Phenotype (%): 100%
U2OS; [3]
  Population Apoptotic (%): 83% and 85%
  Population Fragmented Nuclei (%): 23% and 9%
  Population Healthy Nuclei (%): 65% and 74%
  Population Hoechst High Intensity Objects (%): 0%
  Population Membrane Permeable-Phenotype (%): 26% and 12%
  Population Mitochondria Different-Phenotype (%): 23% and 34%
  Population Mitotic Cells (%): 16% and 14%
  Population Normal (%): 100%
  Population Pyknosed Nuclei (%): 11% and 16%
  Population Tubulin-Different-Phenotype (%): 47% and 34%
U2OS; [4]
  Population Apoptotic (%): 91% and 90%
  Population Fragmented Nuclei (%): 14% and 22%
  Population Healthy Nuclei (%): 3% and 0%
  Population Hoechst High Intensity Objects (%): 2% and 0%
  Population Mitotic Cells (%): 8% and 9%
  Population Normal (%): 97% and 100%
  Population Pyknosed Nuclei (%): 82% and 77%
U2OS; [5]
  Population Apoptotic (%): 84% and 94%
  Population Fragmented Nuclei (%): 17% and 6%
  Population Healthy Nuclei (%): 52% and 77%
  Population Hoechst High Intensity Objects (%): 0%
  Population Membrane Permeable-Phenotype (%): 12% and 9%
  Population Mitochondria Different-Phenotype (%): 27% and 34%
  Population Mitotic Cells (%): 15% and 5%
  Population Normal (%): 100%
  Population Pyknosed Nuclei (%): 30% and 15%
  Population Tubulin-Different-Phenotype (%): 24% and 34%
U2OS; [6]
  Population Apoptotic (%): 96% and 89%
  Population Fragmented Nuclei (%): 10% and 19%
  Population Healthy Nuclei (%): 3% and 4%
  Population Hoechst High Intensity Objects (%): 0%
  Population Membrane Permeable-Phenotype (%): 100% and 85%
  Population Mitochondria Different-Phenotype (%): 100% and 71%
  Population Mitotic Cells (%): 4% and 10%
  Population Normal (%): 100% and 99%
  Population Pyknosed Nuclei (%): 86% and 76%
  Population Tubulin-Different-Phenotype (%): 100% and 85%
Fibroblast; [1]
  Population Apoptotic (%): 35% and 34%
  Population Healthy Nuclei (%): 60% and 58%
  Population Hoechst High Intensity Objects (%): 0%
  Population Membrane Permeable-Phenotype (%): 11% and 9%
  Population Mitochondria Different-Phenotype (%): 0% and 2%
  Population Mitotic Cells (%): 65%
  Population Normal (%): 100%
  Population Pyknosed Nuclei (%): 33% and 24%
  Population Tubulin-Different-Phenotype (%): 48% and 46%
  Total Cell Count: 178 and 189
Fibroblast; [2]
  Population Apoptotic (%): 72% and 73%
  Population Healthy Nuclei (%): 8% and 16%
  Population Hoechst High Intensity Objects (%): 0%
  Population Mitochondria Different-Phenotype (%): 26% and 25%
  Population Mitotic Cells (%): 27% and 26%
  Population Normal (%): 99% and 100%
  Population Pyknosed Nuclei (%): 85% and 67%
  Population Tubulin-Different-Phenotype (%): 86% and 67%
  Total Cell Count: 170 and 187
Fibroblast; [3]
  Population Apoptotic (%): 44% and 53%
  Population Fragmented Nuclei (%): 15% and 17%
  Population Healthy Nuclei (%): 63% and 65%
  Population Hoechst High Intensity Objects (%): 0%
  Population Membrane Permeable-Phenotype (%): 4% and 1%
  Population Mitochondria Different-Phenotype (%): 0% and 3%
  Population Mitotic Cells (%): 55% and 46%
  Population Normal (%): 99% and 100%
  Population Pyknosed Nuclei (%): 21% and 17%
  Population Tubulin-Different-Phenotype (%): 26% and 37%
  Total Cell Count: 211 and 188
Fibroblast; [4]
  Population Apoptotic (%): 87% and 93%
  Population Healthy Nuclei (%): 1% and 2%
  Population Hoechst High Intensity Objects (%): 0%
  Population Membrane Permeable-Phenotype (%): 50% and 25%
  Population Mitochondria Different-Phenotype (%): 0% and 25%
  Population Mitotic Cells (%): 12% and 6%
  Population Normal (%): 100%
  Population Pyknosed Nuclei (%): 92% and 80%
  Population Tubulin-Different-Phenotype (%): 50%
  Total Cell Count: 168
Fibroblast; [5]
  Population Apoptotic (%): 59% and 75%
  Population Fragmented Nuclei (%): 13% and 17%
  Population Healthy Nuclei (%): 75% and 70%
  Population Hoechst High Intensity Objects (%): 0%
  Population Membrane Permeable-Phenotype (%): 4% and 1%
  Population Mitochondria Different-Phenotype (%): 1% and 0%
  Population Mitotic Cells (%): 40% and 25%
  Population Normal (%): 100%
  Population Pyknosed Nuclei (%): 10% and 12%
  Population Tubulin-Different-Phenotype (%): 27% and 11%
  Total Cell Count: 201 and 191
Fibroblast; [6]
  Population Apoptotic (%): 94% and 92%
  Population Fragmented Nuclei (%): 18% and 9%
  Population Healthy Nuclei (%): 3% and 4%
  Population Hoechst High Intensity Objects (%): 0%
  Population Membrane Permeable-Phenotype (%): 33% and 42%
  Population Mitochondria Different-Phenotype (%): 0%
  Population Mitotic Cells (%): 5% and 7%
  Population Normal (%): 100% and 99%
  Population Pyknosed Nuclei (%): 77% and 85%
  Population Tubulin-Different-Phenotype (%): 33% and 85%
  Total Cell Count: 171 and 162
